Measurements taken from ChEMBL document CHEMBL5303300, “EUbOPEN Chemogenomics Library - Multiplex” (2023).
“And” between values parts separate entries of the source, which are not always exact repeats. Equal values may be shown once.

Test system: HEK-293T
Test: Multiplex assay against HEK293T
Format: toxicity, cell-based
Details: human, number of replicates 2
How it was run: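 Live cells carried four stains from seeding: Hoechst33342, BioTracker Green Microtubule Cytoskeleton Dye, MitoTracker Red and Annexin V Alexa Fluor 680. They were imaged on a CQ1 microscope at 37°C and 5% CO2 after compound addition. Using CellPathfinder machine-learning gating, cells were split into Hoechst high-intensity objects or normal cells, normal cells into healthy, pyknosed or fragmented nuclei, and pyknosed cells into mitotic or apoptotic; tubulin, mitochondrial-mass and membrane-permeability phenotypes are per cents of healthy-nucleus cells.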

[1] = 12 h, 1 µM, compound concentration 1 uM
[2] = 12 h, 10 µM, compound concentration 10 uM
[3] = 24 h, 1 µM, compound concentration 1 uM
[4] = 24 h, 10 µM, compound concentration 10 uM
[5] = 48 h, 1 µM, compound concentration 1 uM
[6] = 48 h, 10 µM, compound concentration 10 uM

## COc1cccc(Cn2cc(C(=O)Nc3ccc(C)c(S(=O)(=O)N4CCOCC4)c3)c(-c3ccc(C)cc3)n2)c1
[1]
  Population Apoptotic (%): 39% and 54%
  Population Fragmented Nuclei (%): 2%
  Population Healthy Nuclei (%): 81% and 84%
  Population Hoechst High Intensity Objects (%): 5% and 4%
  Population Membrane Permeable-Phenotype (%): 6% and 4%
  Population Mitochondria Different-Phenotype (%): 25% and 22%
  Population Mitotic Cells (%): 60% and 45%
  Population Normal (%): 94% and 95%
  Population Pyknosed Nuclei (%): 15% and 12%
  Population Tubulin-Different-Phenotype (%): 76%
  Total Cell Count: 633 and 601
[2]
  Population Apoptotic (%): 35% and 56%
  Population Fragmented Nuclei (%): 1% and 3%
  Population Healthy Nuclei (%): 83%
  Population Hoechst High Intensity Objects (%): 6% and 7%
  Population Membrane Permeable-Phenotype (%): 21% and 19%
  Population Mitochondria Different-Phenotype (%): 24% and 26%
  Population Mitotic Cells (%): 64% and 43%
  Population Normal (%): 93% and 92%
  Population Pyknosed Nuclei (%): 14% and 13%
  Population Tubulin-Different-Phenotype (%): 84% and 87%
  Total Cell Count: 611 and 568
[3]
  Population Apoptotic (%): 46% and 42%
  Population Fragmented Nuclei (%): 5% and 4%
  Population Healthy Nuclei (%): 84% and 87%
  Population Hoechst High Intensity Objects (%): 9% and 6%
  Population Membrane Permeable-Phenotype (%): 5% and 6%
  Population Mitochondria Different-Phenotype (%): 13% and 12%
  Population Mitotic Cells (%): 53% and 57%
  Population Normal (%): 90% and 93%
  Population Pyknosed Nuclei (%): 9% and 8%
  Population Tubulin-Different-Phenotype (%): 59%
  Total Cell Count: 851 and 807
[4]
  Population Apoptotic (%): 34% and 50%
  Population Fragmented Nuclei (%): 3% and 2%
  Population Healthy Nuclei (%): 81% and 83%
  Population Hoechst High Intensity Objects (%): 8%
  Population Membrane Permeable-Phenotype (%): 19% and 22%
  Population Mitochondria Different-Phenotype (%): 21% and 22%
  Population Mitotic Cells (%): 65% and 50%
  Population Normal (%): 91%
  Population Pyknosed Nuclei (%): 15% and 13%
  Population Tubulin-Different-Phenotype (%): 90%
  Total Cell Count: 684 and 610
[5]
  Population Apoptotic (%): 27% and 29%
  Population Fragmented Nuclei (%): 8%
  Population Healthy Nuclei (%): 87% and 85%
  Population Hoechst High Intensity Objects (%): 9%
  Population Membrane Permeable-Phenotype (%): 7%
  Population Mitochondria Different-Phenotype (%): 3% and 4%
  Population Mitotic Cells (%): 72% and 70%
  Population Normal (%): 90%
  Population Pyknosed Nuclei (%): 4% and 5%
  Population Tubulin-Different-Phenotype (%): 39% and 45%
  Total Cell Count: 1564 and 1391
[6]
  Population Apoptotic (%): 23% and 62%
  Population Fragmented Nuclei (%): 5%
  Population Healthy Nuclei (%): 86% and 83%
  Population Hoechst High Intensity Objects (%): 9%
  Population Membrane Permeable-Phenotype (%): 26% and 27%
  Population Mitochondria Different-Phenotype (%): 13% and 12%
  Population Mitotic Cells (%): 76% and 37%
  Population Normal (%): 90%
  Population Pyknosed Nuclei (%): 7% and 10%
  Population Tubulin-Different-Phenotype (%): 87% and 91%
  Total Cell Count: 752 and 689

## Cn1ncc(NC(=O)c2nc(-c3c(F)cccc3F)sc2N)c1N1CC[C@@H](N)[C@H](F)CC1
[1]
  Population Apoptotic (%): 29% and 32%
  Population Healthy Nuclei (%): 85% and 86%
  Population Mitochondria Different-Phenotype (%): 10% and 6%
  Population Mitotic Cells (%): 70% and 67%
  Population Normal (%): 92% and 95%
  Population Pyknosed Nuclei (%): 10%
  Population Tubulin-Different-Phenotype (%): 42% and 32%
  Total Cell Count: 737 and 724
[2]
  Population Apoptotic (%): 34% and 47%
  Population Healthy Nuclei (%): 81% and 80%
  Population Mitotic Cells (%): 65% and 52%
  Population Normal (%): 95% and 97%
  Population Pyknosed Nuclei (%): 16%
  Population Tubulin-Different-Phenotype (%): 54% and 47%
  Total Cell Count: 730 and 672
[3]
  Population Apoptotic (%): 21% and 25%
  Population Healthy Nuclei (%): 87% and 86%
  Population Mitochondria Different-Phenotype (%): 4%
  Population Mitotic Cells (%): 78% and 74%
  Population Normal (%): 93% and 90%
  Population Pyknosed Nuclei (%): 8% and 9%
  Population Tubulin-Different-Phenotype (%): 25% and 21%
  Total Cell Count: 1100 and 1020
[4]
  Population Apoptotic (%): 47% and 52%
  Population Healthy Nuclei (%): 85% and 86%
  Population Mitochondria Different-Phenotype (%): 16%
  Population Mitotic Cells (%): 52% and 47%
  Population Normal (%): 97% and 95%
  Population Tubulin-Different-Phenotype (%): 44% and 41%
  Total Cell Count: 753 and 689
[5]
  Population Apoptotic (%): 15%
  Population Healthy Nuclei (%): 86% and 85%
  Population Mitotic Cells (%): 90% and 84%
  Population Normal (%): 89% and 85%
  Population Pyknosed Nuclei (%): 4% and 5%
  Population Tubulin-Different-Phenotype (%): 12% and 13%
  Total Cell Count: 2209 and 1829
[6]
  Population Apoptotic (%): 44% and 55%
  Population Healthy Nuclei (%): 89% and 87%
  Population Mitochondria Different-Phenotype (%): 10%
  Population Mitotic Cells (%): 55%
  Population Normal (%): 94% and 92%
  Population Pyknosed Nuclei (%): 4% and 6%
  Population Tubulin-Different-Phenotype (%): 29% and 23%
  Total Cell Count: 770 and 768

## COc1ncc(-c2cc(-c3ncc(CN4C[C@@H](C)O[C@@H](C)C4)o3)c3cn[nH]c3c2)cc1NS(C)(=O)=O
[1]
  Population Apoptotic (%): 48% and 56%
  Population Fragmented Nuclei (%): 3% and 2%
  Population Healthy Nuclei (%): 86% and 81%
  Population Hoechst High Intensity Objects (%): 10%
  Population Membrane Permeable-Phenotype (%): 4% and 1%
  Population Mitochondria Different-Phenotype (%): 17% and 26%
  Population Mitotic Cells (%): 51% and 43%
  Population Normal (%): 89%
  Population Pyknosed Nuclei (%): 10% and 15%
  Population Tubulin-Different-Phenotype (%): 65% and 71%
  Total Cell Count: 695 and 654
[2]
  Population Apoptotic (%): 46% and 58%
  Population Fragmented Nuclei (%): 2% and 3%
  Population Healthy Nuclei (%): 75% and 82%
  Population Hoechst High Intensity Objects (%): 9%
  Population Membrane Permeable-Phenotype (%): 0% and 1%
  Population Mitochondria Different-Phenotype (%): 54% and 51%
  Population Mitotic Cells (%): 53% and 41%
  Population Normal (%): 90%
  Population Pyknosed Nuclei (%): 22% and 14%
  Population Tubulin-Different-Phenotype (%): 88% and 87%
  Total Cell Count: 336 and 358
[3]
  Population Apoptotic (%): 40% and 54%
  Population Fragmented Nuclei (%): 7% and 5%
  Population Healthy Nuclei (%): 86% and 83%
  Population Hoechst High Intensity Objects (%): 12% and 10%
  Population Membrane Permeable-Phenotype (%): 2% and 1%
  Population Mitochondria Different-Phenotype (%): 4% and 10%
  Population Mitotic Cells (%): 59% and 45%
  Population Normal (%): 87% and 89%
  Population Pyknosed Nuclei (%): 6% and 10%
  Population Tubulin-Different-Phenotype (%): 37% and 44%
  Total Cell Count: 1173 and 987
[4]
  Population Apoptotic (%): 46% and 45%
  Population Fragmented Nuclei (%): 4%
  Population Healthy Nuclei (%): 82% and 76%
  Population Hoechst High Intensity Objects (%): 9% and 10%
  Population Membrane Permeable-Phenotype (%): 1%
  Population Mitochondria Different-Phenotype (%): 41% and 44%
  Population Mitotic Cells (%): 53% and 54%
  Population Normal (%): 90% and 89%
  Population Pyknosed Nuclei (%): 13% and 19%
  Population Tubulin-Different-Phenotype (%): 79% and 86%
  Total Cell Count: 379 and 373
[5]
  Population Apoptotic (%): 13% and 26%
  Population Fragmented Nuclei (%): 15% and 9%
  Population Healthy Nuclei (%): 81% and 85%
  Population Hoechst High Intensity Objects (%): 11%
  Population Membrane Permeable-Phenotype (%): 7% and 2%
  Population Mitochondria Different-Phenotype (%): 0% and 2%
  Population Mitotic Cells (%): 86% and 73%
  Population Normal (%): 88%
  Population Pyknosed Nuclei (%): 2% and 4%
  Population Tubulin-Different-Phenotype (%): 22% and 30%
  Total Cell Count: 2777 and 1879
[6]
  Population Apoptotic (%): 55% and 40%
  Population Fragmented Nuclei (%): 6% and 4%
  Population Healthy Nuclei (%): 87% and 83%
  Population Hoechst High Intensity Objects (%): 13% and 9%
  Population Membrane Permeable-Phenotype (%): 2% and 3%
  Population Mitochondria Different-Phenotype (%): 18% and 21%
  Population Mitotic Cells (%): 44% and 59%
  Population Normal (%): 86% and 90%
  Population Pyknosed Nuclei (%): 6% and 11%
  Population Tubulin-Different-Phenotype (%): 74% and 82%
  Total Cell Count: 527 and 510

## CNC(=O)c1c(F)cccc1Nc1nc(Nc2cc3c(cc2OC)CCN3C(=O)CN(C)C)nc2[nH]ccc12
[1]
  Population Apoptotic (%): 62% and 55%
  Population Fragmented Nuclei (%): 4% and 2%
  Population Healthy Nuclei (%): 82% and 86%
  Population Hoechst High Intensity Objects (%): 12%
  Population Membrane Permeable-Phenotype (%): 1% and 0%
  Population Mitochondria Different-Phenotype (%): 46% and 51%
  Population Mitotic Cells (%): 37% and 44%
  Population Normal (%): 87%
  Population Pyknosed Nuclei (%): 13% and 10%
  Population Tubulin-Different-Phenotype (%): 81% and 83%
  Total Cell Count: 326 and 308
[2]
  Population Apoptotic (%): 45% and 56%
  Population Fragmented Nuclei (%): 7%
  Population Healthy Nuclei (%): 75% and 73%
  Population Hoechst High Intensity Objects (%): 44% and 47%
  Population Membrane Permeable-Phenotype (%): 4% and 2%
  Population Mitochondria Different-Phenotype (%): 66% and 59%
  Population Mitotic Cells (%): 54% and 44%
  Population Normal (%): 55% and 52%
  Population Pyknosed Nuclei (%): 17% and 19%
  Population Tubulin-Different-Phenotype (%): 94% and 93%
  Total Cell Count: 246 and 244
[3]
  Population Apoptotic (%): 40% and 83%
  Population Fragmented Nuclei (%): 9% and 7%
  Population Healthy Nuclei (%): 84% and 88%
  Population Hoechst High Intensity Objects (%): 12% and 9%
  Population Membrane Permeable-Phenotype (%): 0%
  Population Mitochondria Different-Phenotype (%): 34% and 30%
  Population Normal (%): 87% and 90%
  Population Pyknosed Nuclei (%): 5% and 4%
  Population Tubulin-Different-Phenotype (%): 81% and 79%
  Total Cell Count: 390 and 332
[4]
  Population Apoptotic (%): 37% and 38%
  Population Fragmented Nuclei (%): 6%
  Population Healthy Nuclei (%): 79% and 80%
  Population Hoechst High Intensity Objects (%): 37% and 45%
  Population Membrane Permeable-Phenotype (%): 8% and 4%
  Population Mitochondria Different-Phenotype (%): 45% and 40%
  Population Mitotic Cells (%): 62% and 61%
  Population Normal (%): 62% and 54%
  Population Pyknosed Nuclei (%): 14% and 12%
  Population Tubulin-Different-Phenotype (%): 93% and 94%
  Total Cell Count: 266 and 259
[5]
  Population Apoptotic (%): 25% and 66%
  Population Fragmented Nuclei (%): 16% and 11%
  Population Healthy Nuclei (%): 80% and 86%
  Population Hoechst High Intensity Objects (%): 21% and 30%
  Population Membrane Permeable-Phenotype (%): 1%
  Population Mitochondria Different-Phenotype (%): 4% and 8%
  Population Mitotic Cells (%): 75% and 33%
  Population Normal (%): 78% and 69%
  Population Pyknosed Nuclei (%): 2% and 1%
  Population Tubulin-Different-Phenotype (%): 63% and 69%
  Total Cell Count: 741 and 531
[6]
  Population Apoptotic (%): 57% and 71%
  Population Fragmented Nuclei (%): 9%
  Population Healthy Nuclei (%): 80% and 77%
  Population Hoechst High Intensity Objects (%): 29% and 35%
  Population Membrane Permeable-Phenotype (%): 5% and 7%
  Population Mitochondria Different-Phenotype (%): 18% and 11%
  Population Mitotic Cells (%): 42% and 28%
  Population Normal (%): 70% and 64%
  Population Pyknosed Nuclei (%): 9% and 13%
  Population Tubulin-Different-Phenotype (%): 87%
  Total Cell Count: 402 and 414
